Experimental data of several laboratories.
Lines come from different studies, so protocols differ.
Observed: metabolic stability
Species: human
Medium: liver microsomes

Structure (SMILES)	concentration	time	pH	compound remaining
Cc1cn(-c2ccc(-c3csc(Nc4c5c(nn4C)CCCC5)n3)cc2)cn1	1 µM	30 min		55%
CS(=O)(=O)c1ccc(-c2cnc(N)c(-c3ccc(C(F)(F)F)nc3)c2)cc1	1 µM	30 min		92%
CC[C@H](NC(=O)[C@H](CS(=O)(=O)CC1CC1)N[C@@H](c1ccc(F)cc1)C(F)(F)F)C(=O)C(=O)NC1CC1		1 h		93%
Nc1nc(-c2cccc(NC(=O)Nc3cccc(-c4c[nH]c(N)n4)c3)c2)c[nH]1	5 µM	1 h	pH 7.4	> 80%
CC(C)NCC(O)COc1cccc2ccccc12 (centres unmarked)	1 µM	30 min		63%
O=C(Nc1ccc(S(=O)(=O)N2CCC(Cl)CC2)cc1)c1ccc([N+](=O)[O-])o1	1 µM	1 h	pH 7.4	0.49%
O=C(CCCO)N1N=C(c2c(-c3ccc(Cl)cc3)c3ccccc3[nH]c2=O)CC1c1ccc(Cl)cc1 (centres unmarked)	1 µM	20 min	pH 7.4	31%
Nc1nc(-c2ccc(NC(=O)Nc3cccc(-c4c[nH]c(N)n4)c3F)cc2F)c[nH]1	5 µM	1 h	pH 7.4	> 80%
